Laboratory results reported in ChEMBL document CHEMBL4706575, “Nonpeptidic quinazolinone derivatives as dual nucleotide-binding oligomerization domain-like receptor 1/2 antagonists for adjuvant cancer chemotherapy” (Eur J Med Chem, 2020).

Key:
[1] = biological target: T1, Nucleotide-binding oligomerization domain-containing protein 1 (Homo sapiens) (UniProt Q9Y239); assay: Antagonist activity at NOD1 in HEK-Blue hNOD1 cells assessed as inhibition of C12-iE-DAP-induced NFkappaB activation-mediated SEAP release at 5 uM preincubated for 3 hrs followed by C12-iE-DAP addition and measured after 20 hrs by spectrophotometric method relative to control; type: cell-based; conditions: time 23.0 hrs
T1 sequence (whole entry): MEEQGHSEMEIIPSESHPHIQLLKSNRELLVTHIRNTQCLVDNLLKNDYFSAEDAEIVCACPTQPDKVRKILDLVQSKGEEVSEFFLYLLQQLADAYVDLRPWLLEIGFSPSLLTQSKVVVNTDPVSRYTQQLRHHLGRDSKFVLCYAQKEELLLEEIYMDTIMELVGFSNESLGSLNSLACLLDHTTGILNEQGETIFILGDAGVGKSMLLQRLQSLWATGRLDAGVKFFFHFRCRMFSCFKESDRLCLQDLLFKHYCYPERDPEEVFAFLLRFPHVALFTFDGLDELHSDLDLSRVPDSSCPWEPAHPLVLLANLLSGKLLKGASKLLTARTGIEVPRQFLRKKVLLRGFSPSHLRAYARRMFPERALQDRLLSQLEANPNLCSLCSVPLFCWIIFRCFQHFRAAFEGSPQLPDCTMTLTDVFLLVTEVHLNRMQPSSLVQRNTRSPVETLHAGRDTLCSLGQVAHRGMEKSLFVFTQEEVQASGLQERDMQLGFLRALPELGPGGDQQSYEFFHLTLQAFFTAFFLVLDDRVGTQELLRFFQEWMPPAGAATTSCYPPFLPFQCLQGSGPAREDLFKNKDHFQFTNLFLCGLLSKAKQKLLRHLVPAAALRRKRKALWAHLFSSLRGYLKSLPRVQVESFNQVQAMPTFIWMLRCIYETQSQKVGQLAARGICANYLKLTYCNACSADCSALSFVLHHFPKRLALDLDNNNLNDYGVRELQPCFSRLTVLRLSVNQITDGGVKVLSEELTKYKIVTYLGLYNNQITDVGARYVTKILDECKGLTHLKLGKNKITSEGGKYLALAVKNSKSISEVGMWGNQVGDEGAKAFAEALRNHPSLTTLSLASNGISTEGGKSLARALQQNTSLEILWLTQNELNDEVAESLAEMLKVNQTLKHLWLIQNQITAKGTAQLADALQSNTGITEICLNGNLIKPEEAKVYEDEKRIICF

[2] = Half life in mouse liver microsomes at 1.25 uM preincubated for 5 mins followed by NADPH generating system addition and measured for 120 mins by LC-MS/MS analysis; type: ADME, Microsome
Outline: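 Mouse liver microsomes (1.25 mg/mL protein) in 100 mM phosphate pH 7.4 with 1.25 µM compound, preincubated 5 min at 37 °C. Reaction started with NADPH-generating system (1 mM NADP, 10 mM MgCl2, 10 mM G6P, 0.5 U/mL G6PDH). Sampled at 0–120 min, quenched with MeOH/ACN 1:1, analysed by LC-MS/MS.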

[3] = biological target: T2, Nucleotide-binding oligomerization domain-containing protein 1 (Homo sapiens, UniProt Q9Y239); assay: Antagonist activity at NOD1 in HEK-Blue hNOD1 cells assessed as inhibition of C12-iE-DAP-induced NFkappaB activation-mediated SEAP release preincubated for 3 hrs followed by C12-iE-DAP addition and measured after 20 hrs by spectrophotometric method; type: cell-based
T2 sequence (Q9Y239 whole entry): T1 sequence (whole entry)

[4] = biological target: T3, Nucleotide-binding oligomerization domain-containing protein 2 (Homo sapiens, UniProt Q9HC29); assay: Antagonist activity at NOD2 in HEK-Blue hNOD2 cells assessed as inhibition of MDP-induced NFkappaB activation-mediated SEAP release at 5 uM preincubated for 3 hrs followed by MDP addition and measured after 20 hrs by spectrophotometric method relative to control; type: cell-based; conditions: time 23.0 hrs
[5] = biological target: T3, Nucleotide-binding oligomerization domain-containing protein 2; assay: Antagonist activity at NOD2 in HEK-Blue hNOD2 cells assessed as inhibition of MDP-induced NFkappaB activation-mediated SEAP release preincubated for 3 hrs followed by MDP addition and measured after 20 hrs by spectrophotometric method; type: cell-based
Outline: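 HEK-Blue hNOD2 cells preincubated 3 h with a range of concentrations, then MDP 100 ng/mL for 20 h. SEAP quantified. SRB assay run to exclude cytotoxicity. IC50 by nonlinear semi-logarithmic fit, mean ± SD, n = 3.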

[6] = biological target: T3, Nucleotide-binding oligomerization domain-containing protein 2; assay: Antagonist activity at recombinant human NOD2 expressed in HEK293 cells assessed as inhibition of MDP-induced IL8 release measured after 24 hrs by HTRF assay; type: cell-based

T3 sequence (Q9HC29 whole entry, the tested form may be a part): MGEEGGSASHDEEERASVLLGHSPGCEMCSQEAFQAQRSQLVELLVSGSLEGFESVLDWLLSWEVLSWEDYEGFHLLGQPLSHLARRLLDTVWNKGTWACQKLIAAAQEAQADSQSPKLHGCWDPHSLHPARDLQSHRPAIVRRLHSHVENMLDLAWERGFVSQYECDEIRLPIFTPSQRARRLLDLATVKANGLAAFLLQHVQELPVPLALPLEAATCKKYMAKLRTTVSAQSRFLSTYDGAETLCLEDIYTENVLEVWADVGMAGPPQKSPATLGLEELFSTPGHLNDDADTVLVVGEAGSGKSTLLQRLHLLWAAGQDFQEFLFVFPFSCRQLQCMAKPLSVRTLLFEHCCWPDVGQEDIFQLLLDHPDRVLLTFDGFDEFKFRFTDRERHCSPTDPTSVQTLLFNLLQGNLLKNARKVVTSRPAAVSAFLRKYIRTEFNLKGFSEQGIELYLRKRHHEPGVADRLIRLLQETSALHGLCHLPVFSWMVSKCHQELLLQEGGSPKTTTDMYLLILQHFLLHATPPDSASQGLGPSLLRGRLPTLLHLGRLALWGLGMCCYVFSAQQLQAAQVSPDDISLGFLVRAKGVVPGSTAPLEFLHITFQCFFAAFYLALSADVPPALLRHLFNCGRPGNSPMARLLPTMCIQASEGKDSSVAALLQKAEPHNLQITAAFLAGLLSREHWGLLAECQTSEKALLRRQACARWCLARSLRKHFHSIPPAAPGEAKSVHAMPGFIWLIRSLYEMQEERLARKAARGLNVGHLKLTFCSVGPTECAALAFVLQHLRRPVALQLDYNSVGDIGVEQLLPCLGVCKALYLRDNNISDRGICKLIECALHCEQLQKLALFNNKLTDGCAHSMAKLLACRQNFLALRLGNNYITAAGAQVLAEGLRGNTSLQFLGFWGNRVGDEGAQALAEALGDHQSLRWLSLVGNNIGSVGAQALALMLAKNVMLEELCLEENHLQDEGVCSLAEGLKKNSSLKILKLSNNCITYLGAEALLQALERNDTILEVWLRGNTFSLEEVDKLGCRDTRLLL

Compound | inhibition ([1]; filed as antagonist) [%] | IC50 [3] [nM] | inhibition [1] [%] | also measured
O=C(NCCCc1ccc(Cl)cc1)c1cc2nc[nH]c(=O)c2cc1-c1cccc(F)c1 | 43.5 |  |  | 
COC(=O)Cn1cnc2cc(NC(=O)CCCOc3ccc(C(F)(F)F)cc3)c(Oc3cccc(N4CCOCC4)c3)cc2c1=O | 91.2 | 1380 |  | half-life at 1.25 µM [2]: 9.6 min
CN(C)c1cccc(Oc2cc3c(=O)n(CC(=O)N4CCCC(F)(F)C4)cnc3cc2NC(=O)COCc2ccc(C(F)(F)F)cc2)c1 | 90.4 | 140 |  | inhibition ([4]; filed as antagonist): 94.2%; IC50 [5]: 660 nM
O=C(NCCOCc1ccc(C(F)(F)F)cc1)c1cc2nc[nH]c(=O)c2cc1-c1cccc(F)c1 | 56.1 | 4110 |  | 
O=C(NCCCc1ccccc1)c1cc2nc[nH]c(=O)c2cc1-c1cccc(Cl)c1 |  |  | 6.6 | 
CN(C)c1cccc(Oc2cc3c(=O)[nH]cnc3cc2NC(=O)COCc2ccc(C#N)cc2)c1 |  | 9330 | 30.4 | inhibition [4]: 19.3%
COC(=O)Cn1cnc2cc(C(=O)NCCOCc3ccc(C(F)(F)F)cc3)c(-c3cccc(Cl)c3)cc2c1=O | 82.4 | 1120 |  | 
O=C(NCCCOc1ccc(C(F)(F)F)cc1)c1cc2ncn(CC(=O)N3CCCCC3)c(=O)c2cc1-c1cccc(Cl)c1 | 93.2 | 800 |  | half-life at 1.25 µM [2]: 15.6 min; IC50 [5]: 800 nM
COC(=O)Cn1cnc2cc(C(=O)NCCCc3ccccc3)c(-c3cccc(F)c3)cc2c1=O |  |  | -0.98 | 
COC(=O)Cn1cnc2cc(NC(=O)COCc3ccccc3)c(Oc3cccc(N(C)C)c3)cc2c1=O | 47.6 |  |  | inhibition [4]: 35%
COC(=O)Cn1cnc2cc(NC(=O)c3ccc(C#N)cc3)c(Oc3cccc(N(C)C)c3)cc2c1=O |  |  | 13.1 | 
CN(C)c1cccc(Oc2cc3c(=O)[nH]cnc3cc2NC(=O)COCc2ccc(C(F)(F)F)cc2)c1 | 50.4 |  |  | inhibition ([4]; filed as antagonist): 54%; IC50 [5]: 800 nM
O=C(COCc1ccc(C(F)(F)F)cc1)Nc1cc2ncn(CC(=O)N3CCCC(F)(F)C3)c(=O)c2cc1Oc1cccc(N2CCOCC2)c1 | 88.2 | 540 |  | half-life at 1.25 µM [2]: 12.9 min; IC50 [5]: 500 nM
CN(C)c1cccc(Oc2cc3c(=O)n(CC(=O)N4CCC(F)(F)CC4)cnc3cc2NC(=O)COCc2ccc(C(F)(F)F)cc2)c1 | 82 | 270 |  | inhibition ([4]; filed as antagonist): 87%; IC50 [5]: 1180 nM
COC(=O)Cn1cnc2cc(NC(=O)COCc3ccc(C(F)(F)F)cc3)c(Oc3cccc(N(C)C)c3)cc2c1=O | 85.4 | 1150 |  | inhibition ([4]; filed as antagonist): 76.9%; IC50 [5]: 990 nM
COC(=O)Cn1cnc2cc(NC(=O)COCc3ccc(F)cc3)c(Oc3cccc(N(C)C)c3)cc2c1=O |  |  | 33.4 | inhibition ([4]; filed as antagonist): 42.5%
O=C(NCCCc1ccc(Cl)cc1)c1cc2nc[nH]c(=O)c2cc1-c1cccc(Cl)c1 | 41.5 |  |  | 
O=C(NCCCc1ccc(Cl)cc1)c1cc2nc[nH]c(=O)c2cc1-c1cccc(C(F)(F)F)c1 |  |  | 35 | 
CCc1ccc(S(=O)(=O)Nc2cc(-n3c(C)nc4ccccc4c3=O)ccc2F)s1 |  |  |  | IC50 [6]: > 50 µM
CN(C)c1cccc(Oc2cc3c(=O)[nH]cnc3cc2NC(=O)c2ccc(C#N)cc2)c1 |  |  | 19.4 | inhibition [4]: 13.1%
CN(C)c1cccc(Oc2cc3c(=O)[nH]cnc3cc2NC(=O)CCCOc2ccc(C(F)(F)F)cc2)c1 | 59.1 | 5640 |  | inhibition ([4]; filed as antagonist): 58.5%; IC50 [5]: 4770 nM
COC(=O)Cn1cnc2cc(NC(=O)COCc3ccc(C#N)cc3)c(Oc3cccc(N(C)C)c3)cc2c1=O | 55.7 |  |  | inhibition ([4]; filed as antagonist): 58.7%
CN(C)c1cccc(Oc2cc3c(=O)n(CC(=O)N4CCC(F)CC4)cnc3cc2NC(=O)COCc2ccc(C(F)(F)F)cc2)c1 | 89.1 | 210 |  | inhibition ([4]; filed as antagonist): 94.3%; IC50 [5]: 1110 nM

Compound | inhibition ([1]; filed as antagonist) [%] | IC50 [3] [nM] | inhibition [1] [%] | also measured
COC(=O)Cn1cnc2cc(NC(=O)CCCOc3ccc(C#N)cc3)c(Oc3cccc(N(C)C)c3)cc2c1=O | 48 |  |  | 
COC(=O)Cn1cnc2cc(NC(=O)COCc3ccc(Cl)cc3)c(Oc3cccc(N(C)C)c3)cc2c1=O | 69 | 4310 |  | 
COC(=O)Cn1cnc2cc(C(=O)NCCCc3ccc(Cl)cc3)c(-c3cccc(F)c3)cc2c1=O | 65.3 | 3240 |  | 
COC(=O)Cn1cnc2cc(NC(=O)CCCOc3ccc(C(F)(F)F)cc3)c(Oc3cccc(N(C)C)c3)cc2c1=O | 70.9 | 2650 |  | 
O=C(CCCOc1ccc(C(F)(F)F)cc1)Nc1cc2nc[nH]c(=O)c2cc1Oc1cccc(N2CCOCC2)c1 | 65.4 | 2480 |  | half-life at 1.25 µM [2]: 10.1 min
COC(=O)Cn1cnc2cc(NC(=O)CCCOc3ccc(C(F)(F)F)cc3)c(Oc3ccc(N(C)C)cc3)cc2c1=O | 68.4 | 3870 |  | 
COC(=O)Cn1cnc2cc(NC(=O)c3ccc(C(F)(F)F)cc3)c(Oc3cccc(N(C)C)c3)cc2c1=O |  |  | 31.7 | 
O=C(NCCCc1ccccc1)c1cc2nc[nH]c(=O)c2cc1-c1cccc(F)c1 |  |  | -1.81 | 
COC(=O)Cn1cnc2cc(C(=O)NCCOCc3ccc(C(F)(F)F)cc3)c(-c3cccc(F)c3)cc2c1=O | 64 | 3460 |  | 
COC(=O)Cn1cnc2cc(NC(=O)CCCOc3ccc(C(F)(F)F)cc3)c(Oc3ccccc3)cc2c1=O |  |  | 28.2 | 
COC(=O)Cn1cnc2cc(NC(=O)COCc3ccc(C(F)(F)F)cc3)c(Oc3ccccc3N(C)C)cc2c1=O | 87.9 | 1650 |  | 
O=C(O)Cn1cnc2cc(C(=O)NCCCOc3ccc(C(F)(F)F)cc3)c(-c3cccc(Cl)c3)cc2c1=O |  |  | 22 | half-life at 1.25 µM [2]: 22.9 min
COC(=O)Cn1cnc2cc(C(=O)NCCCc3ccc(Cl)cc3)c(-c3cccc(Cl)c3)cc2c1=O | 58.2 | 1640 |  | 
O=C(NCCCOc1ccc(C(F)(F)F)cc1)c1cc2nc[nH]c(=O)c2cc1-c1cccc(Cl)c1 | 90 | 840 |  | IC50 [5]: 840 nM
COC(=O)Cn1cnc2cc(NC(=O)COCc3ccc(C(F)(F)F)cc3)c(Oc3cccc(N4CCOCC4)c3)cc2c1=O | 88.9 | 650 |  | IC50 [5]: 550 nM
COC(=O)Cn1cnc2cc(C(=O)NCCCOc3ccc(C(F)(F)F)cc3)c(-c3cccc(Cl)c3)cc2c1=O | 89.6 | 890 |  | IC50 [5]: 1000 nM
COC(=O)Cn1cnc2cc(NC(=O)CCCOc3ccc(F)cc3)c(Oc3cccc(N(C)C)c3)cc2c1=O |  |  | 33.5 | 
O=C(NCCOCc1ccc(C(F)(F)F)cc1)c1cc2nc[nH]c(=O)c2cc1-c1cccc(C(F)(F)F)c1 | 72.4 | 4390 |  | 
COC(=O)Cn1cnc2cc(NC(=O)COCc3ccc(C(F)(F)F)cc3)c(Oc3ccccc3)cc2c1=O | 50.2 |  |  | 
O=C(COCc1ccc(C(F)(F)F)cc1)Nc1cc2nc[nH]c(=O)c2cc1Oc1cccc(N2CCOCC2)c1 |  |  | 37.6 | 
O=C(NCCOCc1ccc(C(F)(F)F)cc1)c1cc2nc[nH]c(=O)c2cc1-c1cccc(Cl)c1 | 64.4 | 1340 |  | half-life at 1.25 µM [2]: 22.9 min
O=C(NCCCc1ccccc1)c1cc2nc[nH]c(=O)c2cc1-c1cccc(C(F)(F)F)c1 |  |  | 4.06 | 
CN(C)c1cccc(Oc2cc3c(=O)n(CC(=O)N4CCCCC4)cnc3cc2NC(=O)COCc2ccc(C(F)(F)F)cc2)c1 | 87.5 | 260 |  | inhibition ([4]; filed as antagonist): 92.4%; IC50 [5]: 1750 nM
